Active and inactive are the calls of the source. No cut-off for these calls is given here.
Experiments:
[1] = system: Trypanosoma brucei brucei; assay: Antimicrobial activity against Trypanosoma brucei brucei 427 bloodstream form assessed as reduction in mitochondrial membrane potential at 10 uM using rhodamine 123 exclusion test; format: functional, organism-based
Outline: (§1)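 Rat-derived bloodstream cells washed in Tes buffer pH 7.5 (10 mM glucose, 1.0% fatty acid-free BSA) at room temperature. Cells at 10^7/ml pretreated with compound for the stated time, then 250 nM Rh123 for 2 min. Diluted 1:10 and flow cytometry (excitation 507, emission 529 nm) on 20,000 cells. % decrease in mean fluorescence versus untreated cells; at least three independent experiments.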

[2] = system: Trypanosoma brucei brucei; assay: Antimicrobial activity against Trypanosoma brucei brucei 427 bloodstream form assessed as reduction in mitochondrial membrane potential at 4 uM after 1 min using rhodamine 123 exclusion test; format: functional; set-up: scale not given: the % may be the effect or the level left; outline: as §1
[3] = system: Trypanosoma brucei brucei; assay: Antimicrobial activity against Trypanosoma brucei brucei 427 bloodstream form assessed as reduction in mitochondrial membrane potential at 4 uM after 10 mins using rhodamine 123 exclusion test relative to control; format: functional; set-up: scale not given: the % may be the effect or the level left; outline: as §1
[4] = system: Trypanosoma brucei brucei; assay: Antimicrobial activity against Trypanosoma brucei brucei 427 bloodstream form assessed as inhibition of mitochondrial ATPase activity at 50 uM after 10 mins; format: functional; set-up: scale not given: the % may be the effect or the level left
Outline: (§2)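 Bloodstream-form mitochondrial fraction, 100 μg protein, in 20 mM Tris-HCl pH 7.4 with 15 mM KH2PO4, 0.6 M sorbitol, 10 mM MgSO4 and 2.5 mg/ml fatty acid-free BSA. Pre-incubated 10 min on ice with compound (final 10, 50 or 100 μM; oligomycin 50 μM pretreatment where combined), then 0.20 mM ATP for 30 min at 30°C. Perchloric acid quench; remaining ATP by luciferase against a standard curve, blank subtracted. Activity relative to untreated control (100%). Duplicates; three independent experiments.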

[5] = system: Trypanosoma brucei brucei; assay: Antimicrobial activity against Trypanosoma brucei brucei 427 bloodstream form assessed as inhibition of glucose-dependent cellular respiration at 300 uM; format: functional, organism-based
Outline: (§3)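 Bloodstream trypanosomes from infected rat blood, DE52-purified, washed once in mannitol-based buffer pH 7.4 (220 mM mannitol, 25 mM HEPES, 2 mM EGTA, 5 mM MgSO4) with 20 mM glucose. O2 uptake of 2.0 × 10^6 cells/ml recorded with an oxygen electrode at 37°C. % inhibition from the rates just before vs after compound addition. Two independent experiments.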

[6] = Drug uptake in Trypanosoma brucei brucei 427 bloodstream form kinetoplast at 1 uM after 5 mins by fluorescence microscopy; format: ADME
Outline: (§4)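 Cells (about 10^6) incubated with 1.0 μM compound in cBMEM (MEM-based, 10% heat-inactivated FBS) at 37°C, 5% CO2. Aliquots taken at set times, pelleted, and dried films examined by UV fluorescence microscopy. Intrinsic blue fluorescence (excitation 365, emission 465 nm) scored in nucleus and kinetoplast.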

[7] = system: Trypanosoma brucei brucei; assay: Antimicrobial activity against Trypanosoma brucei brucei 427 bloodstream form assessed as inhibition of mitochondrial ATPase activity at 100 uM after 10 mins; format: functional; set-up: scale not given: the % may be the effect or the level left; outline: as §2
[8] = system: Trypanosoma brucei brucei; assay: Antimicrobial activity against Trypanosoma brucei brucei 427 bloodstream form assessed as reduction in mitochondrial membrane potential at 10 uM after 1 min using rhodamine 123 exclusion test; format: functional; set-up: scale not given: the % may be the effect or the level left; outline: as §1
[9] = system: Trypanosoma brucei brucei; assay: Antimicrobial activity against Trypanosoma brucei brucei 427 bloodstream form assessed as inhibition of mitochondrial ATPase activity 10 uM after 10 mins; format: functional; set-up: scale not given: the % may be the effect or the level left; outline: as §2
[10] = Drug uptake in Trypanosoma brucei brucei 427 bloodstream form mitochondria at 100 uM after 5 mins by fluorescence microscopy; format: ADME
Outline: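 Living cells (10^6/ml) loaded with 25 nM MitoTracker Red CMXRos for 30 min at 37°C, washed, then given 100 μM compound for 5 min. Immobilised in 1.5% agarose (3.0% mixed 1:1) on a cold slide. Viewed with a DAPI-FITC-Texas Red triple filter; pink overlap taken as mitochondrial colocalisation.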

[11] = system: Trypanosoma brucei brucei; assay: Antimicrobial activity against Trypanosoma brucei brucei 427 bloodstream form assessed as reduction in mitochondrial membrane potential at 1 uM after 1 min using rhodamine 123 exclusion test; format: functional, organism-based; outline: as §1
[12] = Drug uptake in Trypanosoma brucei brucei 427 bloodstream form nucleus at 1 uM after 5 mins by fluorescence microscopy; format: ADME; outline: as §4
[13] = system: Trypanosoma brucei brucei; assay: Inhibition of respiration in Trypanosoma brucei brucei 427 bloodstream form mitochondria using glycerol-3-phosphate as substrate at 600 uM; format: functional
Outline: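 Mitochondrial fraction from rat-derived bloodstream cells, prepared by glass-bead lysis and differential centrifugation (12,000 × g pellet) at 0–4°C. Suspended to 0.8 mg/ml in glucose-free mannitol buffer pH 7.4 with 20 mM L-α-glycerol phosphate as substrate. O2 uptake by oxygen electrode at 37°C; compound added after a stable reading (about 2 min) and recording continued several minutes.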

[14] = system: Trypanosoma brucei brucei; assay: Antimicrobial activity against Trypanosoma brucei brucei 427 bloodstream form assessed as inhibition of mitochondrial ATPase activity pretreated with oligomycin for 10 mins; format: functional; outline: as §2
[15] = system: Trypanosoma brucei brucei; assay: Antimicrobial activity against Trypanosoma brucei brucei 427 bloodstream form assessed as inhibition of glucose-dependent cellular respiration; format: functional, organism-based; outline: as §3
[16] = system: Trypanosoma brucei brucei; assay: Inhibition of respiration in Trypanosoma brucei brucei 427 bloodstream form mitochondria using glycerol-3-phosphate as substrate at 10 uM; format: functional
Outline: (§5)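 Bloodstream trypanosomes were taken from infected rat blood and purified on DE52. They were lysed with glass beads, and a mitochondrial fraction was isolated by differential centrifugation at 0–4°C. Mitochondria at 0.8 mg/ml were held in mannitol/HEPES/EGTA/MgSO4 buffer, pH 7.4, without glucose, with 20 mM L-α-glycerol phosphate as substrate. Compound was added after a stable reading (about 2 min), and O2 consumption was recorded by oxygen electrode at 37°C.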

[17] = system: Trypanosoma brucei brucei; assay: Inhibition of respiration in Trypanosoma brucei brucei 427 bloodstream form mitochondria using glycerol-3-phosphate as substrate at 2 mM; format: functional; outline: as §5
[18] = system: Trypanosoma brucei brucei; assay: Antimicrobial activity against Trypanosoma brucei brucei 427 bloodstream form assessed as reduction in mitochondrial membrane potential at 10 uM after 10 mins using rhodamine 123 exclusion test relative to control; format: functional; set-up: scale not given: the % may be the effect or the level left; outline: as §1
[19] = system: Trypanosoma brucei brucei; assay: Antimicrobial activity against Trypanosoma brucei brucei 427 bloodstream form assessed as reduction in mitochondrial membrane potential at 10 uM after 5 mins using rhodamine 123 exclusion test relative to control; format: functional; set-up: scale not given: the % may be the effect or the level left; outline: as §1

In the case of `CCCCCC[C@H]1C(=O)O[C@H](C)[C@H](NC(=O)c2cccc(NC=O)c2O)C(=O)O[C@@H](C)[C@@H]1OC(=O)CC(C)C`, the Activity [1] is reported as “inactive”.

`CC[C@H]1/C=C/C=C/C[C@@H](C)[C@H](O)[C@@](C)(O)C(=O)[C@@H](C)[C@H](O)[C@@H](C)C(=O)[C@@H](C)[C@H](O)[C@@H](C)/C=C/C(=O)O[C@@H]2[C@H](C)[C@H](CC1)O[C@]1(CC[C@H](C)[C@H](C[C@@H](C)O)O1)[C@H]2C` [OLIGOMYCIN] gave an Activity [2] of 23%, an Activity [3] of 50% and an Activity [4] of 30%.

With `N=C(N)c1ccc(-c2ccc(-c3ccc(C(=N)N)cc3)o2)cc1` [FURAMIDINE] the Activity [5] was “Active”, the Drug uptake [6] was “Active” and the Activity [7] was 47%. The Activity [8] was 57%, the Activity [9] was 20% and the Drug uptake [10] was “Active”. The Activity [11] was “Active”, the Activity [4] was 47% and the Drug uptake [12] was “Active”. The inhibition [13] was “inactive”, the Activity [14] was “Active” and the IC50 [15] was 20 µM.

For `O=C(NO)c1ccccc1O`, the inhibition [16] was “Active” and the inhibition [17] was “Active”.

In the case of `CC(C)[C@@H]1NC(=O)[C@H](C)OC(=O)[C@@H](C(C)C)NC(=O)[C@@H](C(C)C)OC(=O)[C@H](C(C)C)NC(=O)[C@H](C)OC(=O)[C@@H](C(C)C)NC(=O)[C@@H](C(C)C)OC(=O)[C@H](C(C)C)NC(=O)[C@H](C)OC(=O)[C@@H](C(C)C)NC(=O)[C@@H](C(C)C)OC1=O` [VALINOMYCIN], the Activity [18] is reported as 70%.

In the case of `N#CC(C#N)=NNc1cccc(Cl)c1` [CARBONYL CYANIDE M-CHLOROPHENYLHYDRAZONE], the Activity [19] is reported as 51%, the Activity [8] is reported as 36% and the Activity [4] is reported as “inactive”.

Source: ChEMBL document CHEMBL1255240, “The mitochondrion is a site of trypanocidal action of the aromatic diamidine DB75 in bloodstream forms of Trypanosoma brucei” (Antimicrob Agents Chemother, 2008)
